In ChEMBL document CHEMBL1177703, “Design and synthesis of novel xyloketal derivatives and their vasorelaxing activities in rat thoracic aorta and angiogenic activities in zebrafish angiogenesis screen” (J Med Chem, 2010):
Structures can show the parent of a compound that is named as a salt. Activity calls are given as the source filed them. The calls are words filed in the database; no cut-off is given here.

What was measured:
[1] = tested on: Aorta; assay: Vasorelaxant activity in Sprague-Dawley rat endothelium intact thoracic aortic rings assessed as inhibition of KPSS-induced contraction; format: functional, tissue-based
Outline: (§1)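 Rat thoracic aortic rings (2-3 mm) held in Krebs bicarbonate at 37 °C, pH 7.4, gassed with 95% O2/5% CO2. Endothelium accepted as intact with >80% relaxation to 1 μM ACh after 1 μM phenylephrine, and as denuded with no ACh response. Rings precontracted with KCl (30 mM intact, 25 mM denuded). Cumulative curves 0.5-200 μM, vehicle 2% DMSO, one curve per ring; EC50 derived.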

[2] = tested on: HUVEC; assay: Protection against oxidatively modified low density lipoprotein-induced cell injury in HUVEC assessed as cell viability at 20 uM pretreated for 30 mins before oxLDL challenge measured after 24 hrs by MTT assay; format: functional, cell-based; details: Homo sapiens
Outline: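 HUVECs pretreated 30 min with 20 μM compound, then given oxLDL (150 μg/mL) or vehicle for 24 h. MTT added and absorbance read at 570 nm after 4 h. Mean ± SD, n = 6.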

[3] = tested on: HUVEC; assay: Cytotoxicity against HUVEC assessed as cell viability > 200 uM after 24 hrs by MTT assay; format: cell-based; details: human
[4] = organism: Danio rerio; assay: Angiogenic activity in zebrafish embryo at 100 uM after 72 hrs by microscopical analysis
[5] = tested on: Aorta; assay: Vasorelaxant activity in Sprague-Dawley rat endothelium denuded thoracic aortic rings assessed as inhibition of KCL-induced contraction; format: functional, tissue-based; outline: as §1
[6] = tested on: HUVEC; assay: Induction of nitric oxide production in HUVEC at 20 uM after 24 hrs by griess reaction in presence of L-NAME; format: functional, cell-based; details: Homo sapiens
Outline: (§2)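 HUVECs preincubated 24 h with 20 μM compound, alone or together with 100 μM L-NAME. Nitrite in 100 μL medium mixed 1:1 with Griess reagent for 15 min, absorbance read at 540 nm, quantified against a NaNO2 standard curve run with each experiment. Samples in triplicate; mean ± SD, n = 6.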

[7] = tested on: HUVEC; assay: Induction of nitric oxide production in HUVEC at 20 uM after 24 hrs by griess reaction; format: functional, cell-based; details: Homo sapiens; outline: as §2
[8] = organism: Danio rerio; assay: Angiogenic activity in zebrafish embryo after 72 hrs by microscopical analysis

Structure (SMILES)	EC50 [1] [µM]	Activity [2]	Activity [3]	Angiogenic activity [4]	EC50 [5] [µM]	Activity [6]	Activity [7]	Angiogenic activity [8]
CCCOc1cc2c(c3c1C[C@@H]1[C@@H](C)CO[C@]1(C)O3)C[C@@H]1[C@@H](C)CO[C@]1(C)O2 [XYLOKETAL B PROPYL ETHER]	43	Active	Non-toxic	Active	77			
COC(=O)c1c(O)c2c(c3c1O[C@@]1(C)OC[C@H](C)[C@H]1C3)O[C@@]1(C)OC[C@H](C)[C@H]1C2 [XYLOKETAL B METHYL FORMATE]	8		Non-toxic	Active	14			
CCCCOc1cc2c(c3c1C[C@@H]1[C@@H](C)CO[C@]1(C)O3)C[C@@H]1[C@@H](C)CO[C@]1(C)O2 [XYLOKETAL B BUTYL ETHER]	111		Non-toxic		> 200			
COc1cc2c(c3c1C[C@@H]1[C@@H](C)CO[C@]1(C)O3)C[C@@H]1[C@@H](C)CO[C@]1(C)O2 [XYLOKETAL B METHYL ETHER]	17	Active	Non-toxic	Active	33	inactive	Active	
CCCCCCOc1cc2c(c3c1C[C@@H]1[C@@H](C)CO[C@]1(C)O3)C[C@@H]1[C@@H](C)CO[C@]1(C)O2 [XYLOKETAL B HEXYL ETHER]	> 200		Non-toxic		> 200			
C[C@H]1CO[C@]2(C)Oc3ccc4c(c3C[C@H]12)O[C@@]1(C)OC[C@H](C)[C@H]1C4 [DEHYDROXY XYLOKETAL B]	55		Non-toxic		72			
CC1COC2(C)Oc3cc(O)cc(O)c3CC12 (racemic)	39	Active	Non-toxic	Active	66			
CNC(=O)c1c(O)c2c(c3c1O[C@@]1(C)OC[C@H](C)[C@H]1C3)O[C@@]1(C)OC[C@H](C)[C@H]1C2	9		Non-toxic	Active	15			
C[C@H]1CO[C@]2(C)Oc3c(c(O)c(Cc4c(O)c5c(c6c4O[C@@]4(C)OC[C@H](C)[C@H]4C6)O[C@@]4(C)OC[C@H](C)[C@H]4C5)c4c3C[C@@H]3[C@@H](C)CO[C@]3(C)O4)C[C@H]12	87		Non-toxic	Active	> 200			
CC1COC2(C)Oc3cc(O)c4c(c3CC12)OC1(C)OCC(C)C1C4 (racemic) [(+/-)-XYLOKETAL B]	19	Active	Non-toxic	Active	41			Dose-dependent effect
C[C@H]1CO[C@]2(C)Oc3cccc(O)c3C[C@H]12 [DEHYDROXY XYLOKETAL H]	128		Non-toxic		> 200			
COC1(C)CCc2c(c3c(c4c2OC(C)(OC)CC4)OC(C)(OC)CC3)O1 (stereo not drawn)	65		Non-toxic	Active	118			
C[C@H]1CO[C@]2(C)Oc3c(c(O)c(C(N)=O)c4c3C[C@@H]3[C@@H](C)CO[C@]3(C)O4)C[C@H]12 [XYLOKETAL B FORMAMIDE]	3		Non-toxic	Active	10			
C[C@H]1CO[C@]2(C)Oc3c(c(O)c(C(=O)O)c4c3C[C@@H]3[C@@H](C)CO[C@]3(C)O4)C[C@H]12 [XYLOKETAL B ACID]	> 200		Non-toxic		> 200			
COC(=O)C(C)NC(=O)c1c(O)c2c(c3c1O[C@@]1(C)OC[C@H](C)[C@H]1C3)O[C@@]1(C)OC[C@H](C)[C@H]1C2 (stereo partly drawn)	5		Non-toxic	Active	13			
C#CCOc1cc2c(c3c1C[C@@H]1[C@@H](C)CO[C@]1(C)O3)C[C@@H]1[C@@H](C)CO[C@]1(C)O2 [XYLOKETAL B PROPARGYL ETHER]	23	Active	Non-toxic	Active	22	inactive	Active	
C[C@H]1CO[C@]2(C)Oc3cc(OC/C=C/c4ccccc4)c4c(c3C[C@H]12)O[C@@]1(C)OC[C@H](C)[C@H]1C4 [XYLOKETAL B CINNAMYL ETHER]	64		Non-toxic		> 200			
C[C@H]1CO[C@]2(C)Oc3c(c4c(c5c3C[C@@H]3[C@@H](C)CO[C@]3(C)O5)C[C@@H]3[C@@H](C)CO[C@]3(C)O4)C[C@H]12	12		Non-toxic	Active	31	inactive	Active	
C=C=CCOc1cc2c(c3c1C[C@@H]1[C@@H](C)CO[C@]1(C)O3)C[C@@H]1[C@@H](C)CO[C@]1(C)O2 [XYLOKETAL B ALLENIC ETHER]	12	Active	Non-toxic	Active	11			
Cc1cc2c(c3c1C[C@@H]1[C@@H](C)CO[C@]1(C)O3)C[C@@H]1[C@@H](C)CO[C@]1(C)O2 [METHYL XYLOKETAL B]	40	Active	Non-toxic	Active	52	inactive	Active	
CC1COC2(C)Oc3c(c4c(c5c3CC3C(C)COC3(C)O5)CC3C(C)COC3(C)O4)CC12 (racemic)	6	Active	Non-toxic	Active	11			
COc1cc(OC)c2c(c1)O[C@@]1(C)OC[C@H](C)[C@H]1C2 [XYLOKETAL H DIMETHYL ESTER]	37		Non-toxic		80			
